The list is not random: actives were taken first. Their share in the collection is about 1.9%.
SENP1 inh – human SENP1 catalytic domain inhibitors, primary screen, biochemical, FRET, uHTS; Sentrin-specific protease 1 (Homo sapiens), Q9P0U3; recombinant SENP1 catalytic domain, CyPet-SUMO1-YPet FRET cleavage; inhibition, % at 10 µM; 0.21% of 360,000 active; AID 624204, 2012;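 active means inhibition at least 30% at 10 µM, raw YFP signal under a set limit, fluorescence ratio 0.5 to 1.5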;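 further: 0% = enzyme with DMSO and 100% = no enzyme wells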
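system = hSENP1 catalytic domain, recombinant | reagent = SFCypet-SUMO1-SFYpet substrate at 25 nM | doses = one dose per compound, 10 µM, 0.5% DMSO | incubation = enzyme reaction for 50 min at room temperature, dark | measured by = FRET, CFP and YFP emission | controls = no-enzyme low, enzyme-DMSO high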
ADAM10 inh – human ADAM10 inhibitors, primary screen, biochemical, QFRET, HTS | 0.62% of 370,000 active | inhibition, % at 7 µM | recombinant ADAM10, EDANS/DABCYL FRET peptide cleavage, 3 h;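 active means inhibition above a per-campaign cutoff equal to the mean of compounds falling between control-based bounds plus 3 SD, cut at about 20% in these data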;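 further: 0% = DMSO wells while the 100% control is not disclosed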
FAS TE block – FAS thioesterase domain inhibitors, primary screen, biochemical, fluorescence intensity, uHTS. Fatty acid synthase (Homo sapiens), P49327. recombinant FAS-TE, OMFH fluorogenic substrate, fluorescence endpoint. inhibition, % at 15 µM. 0.67% of 360,000 active;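 active means compounds whose normalised, plate-corrected inhibition of enzyme fluorescence in the single-dose primary screen is 50% or more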;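 further: 0% = DMSO with enzyme and 100% = substrate without enzyme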
ADAM17 inh – ADAM17 inhibitors, primary screen, biochemical, QFRET; 0.83% of 370,000 active; recombinant ADAM17, EDANS/DABCYL FRET peptide cleavage; inhibition, % at 6.95 µM;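 active means inhibition above the mean of compounds lying between control limits plus 3 SD, set per campaign, cut at about 8.5% in these data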;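 further: 0% = DMSO-only wells as the low control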
FAS-TE inh conf – FAS thioesterase domain inhibitors, confirmation, biochemical, fluorescence intensity, single concentration; shares compounds with FAS TE block; recombinant FAS-TE, OMFH fluorogenic substrate; inhibition, % at 15 µM; 45% of 2,300 active;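 active means compounds inhibiting the enzyme by at least 50% at 15 µM in any one of the replicates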;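 further: 0% = enzyme with DMSO only and 100% = wells lacking enzyme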
* = called active by the depositor.

Screening CCN(CC(=O)NCc1cccs1)S(=O)(=O)c1ccc([N+](=O)[O-])cc1 returned SENP1 inh 1, ADAM10 inh -1, FAS TE block 52*, ADAM17 inh -2 and FAS-TE inh conf 52*.
For O=C1OCCN1c1c(-c2ccccc2)c(-c2cccs2)nc2c(-c3ccccc3)cccc12 the results were SENP1 inh -9, FAS TE block 52* and FAS-TE inh conf 28.
`Cc1ccc(N2C(=O)C3CC(c4ccccc4)=C4C5C=CC(C6C(=O)N(c7ccc(C)cc7C)C(=O)C56)C4C3C2=O)c(C)c1` (configuration not stated) gave SENP1 inh -1, FAS TE block 100* and FAS-TE inh conf 44*.
`CC#CCN1c2ccccc2[C@]23C[C@@H](C(=O)OC)N(C(=O)NC4CCCCC4)C2=NC(C(=O)OC)=C(C(=O)OC)[C@H]13` gave SENP1 inh 1, ADAM10 inh 0, FAS TE block 30 and ADAM17 inh 3.
For Cc1cc(N2CCN(C(c3ccccc3)c3ccc(Cl)cc3)CC2)n2ncnc2n1 (configuration not stated) the results were SENP1 inh 0, ADAM10 inh -2, FAS TE block 58*, ADAM17 inh 4 and FAS-TE inh conf 21.
CCn1c(Cc2cccs2)nnc1SCC(=O)Nc1ccccc1-c1ccccc1 was read as ADAM10 inh 3 and ADAM17 inh 1.
O=C(OC12CCCN(C1)/C(=C/c1ccc(Cl)cc1)C2)c1cccc(F)c1 (configuration not stated) was read as ADAM10 inh 4 and ADAM17 inh 1.
Screening O=C1[C@@H](CCc2ccccc2)[C@@H]2c3ccccc3C=NN2[C@@H]2c3ccccc3C=NN12 returned ADAM10 inh 1 and ADAM17 inh -1.
O=C(COc1cc([N+](=O)[O-])cc2cccnc12)NCCC1=CCCCC1 was read as SENP1 inh -1, ADAM10 inh -7, FAS TE block 83*, ADAM17 inh -3 and FAS-TE inh conf 87*.
CC#CCN1c2ccccc2[C@]23C[C@@H](C(=O)OC)N(C(=O)NCCBr)C2=NC(C(=O)OC)=C(C(=O)OC)[C@H]13 was read as SENP1 inh 5, ADAM10 inh 9, FAS TE block 64*, ADAM17 inh 0 and FAS-TE inh conf 29.
Screening Cn1c(=O)c(C#N)c(-c2ccc(F)cc2)c2cc(C(=O)c3cc(Cl)cc(Cl)c3O)cnc21 returned SENP1 inh 2, ADAM10 inh 17, FAS TE block 54*, ADAM17 inh 3 and FAS-TE inh conf 27.
S=C(NCC1CCCCC1)Nc1ccc(Oc2ccccc2)cc1 was read as SENP1 inh 0, ADAM10 inh 4, FAS TE block 26 and ADAM17 inh 4.
`O=[N+]([O-])c1ccc(Nc2ccccc2)nc1` gave SENP1 inh -15, ADAM10 inh 5, FAS TE block 5 and ADAM17 inh 2.
`CCCCCN(C(=O)COC(=O)CSc1ccc([N+](=O)[O-])cc1)c1c(N)n(CCCC)c(=O)[nH]c1=O` gave SENP1 inh 3, ADAM10 inh -5, FAS TE block 58*, ADAM17 inh 1 and FAS-TE inh conf 22.
Cc1ccc(NC(=O)Cn2nc(-c3ccco3)ccc2=O)cc1Cl was read as SENP1 inh -1, ADAM10 inh -148, FAS TE block 50*, ADAM17 inh -56 and FAS-TE inh conf 33.
COC(=O)c1ccc(Sc2ccc(C)cc2)c(N)c1 was read as SENP1 inh -7, ADAM10 inh -91, FAS TE block 13 and ADAM17 inh -39.
`CC(C)NC(=O)N[C@H]1C[C@@H]2O[C@H](CO)CC[C@@H]2O[C@@H]1CCc1ccc(-c2ccc(F)cc2)cc1` gave ADAM10 inh 1 and ADAM17 inh 2.
For CN(C)C=Nc1nc2c(Br)ccc(Br)c2cc1C(=O)NCC(C)(C)C the results were ADAM10 inh -2 and ADAM17 inh 0.
